For data set [1], the target named is AmpC β-lactamase (Escherichia coli, UniProt P00811). The data set can be described thus: AmpC β-lactamase inhibition with and without Triton X-100. The format is biochemical. The conditions noted are these: for IC50: 1% DMSO. The gist of the method: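 AmpC β-lactamase activity was measured following an earlier published method, with final DMSO at 1% in all samples. Concentration-response curves were run with and without 0.01% Triton X-100. Where detergent fully reversed inhibition, only the highest inhibitor concentration was tested. Values are means of duplicate samples from two independent experiments. Detergent-sensitive inhibition with IC50 better than 100 µM was one criterion for classing a compound as an aggregator.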

The nature of data set [2]: Particle formation by dynamic light scattering. The format is physicochemical. The conditions noted are these: for DLS detected (concentration at which particles were detected) / DLS particle radius: dynamic light scattering; for DLS particle radius: at the concentration detected. The gist of the method:
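Particle formation was measured by dynamic light scattering following an earlier published method, with each test compound in buffer both without and with 0.01% Triton X-100. Read-outs were scattering intensity and average particle radius. For selected compounds, critical aggregation concentration was found by tracking scattering intensity as concentration rose, using three independent experiments. Forming aggregator-type particles was a required criterion.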

Data set [3] has as its target monoamine oxygenase B (MAOB). As to conditions: read-out: Inhibition of MAOB; cited from earlier work.
For data set [4] the following is noted: cited from earlier work; for Known aggregator status: previously reported.
For data set [5], the target named is cholesterol ester transferase protein (CETP). As to conditions: read-out: Inhibition of CETP; cited from earlier work.
Setting [6] is: read-out: AmpC IC50 no Triton, no Triton X-100.
Setting [7] is: read-out: AmpC IC50 plus Triton, plus 0.01% Triton X-100.

Where two headings read alike, the source gives them in different places.

Sequence of AmpC β-lactamase (P00811 20-377): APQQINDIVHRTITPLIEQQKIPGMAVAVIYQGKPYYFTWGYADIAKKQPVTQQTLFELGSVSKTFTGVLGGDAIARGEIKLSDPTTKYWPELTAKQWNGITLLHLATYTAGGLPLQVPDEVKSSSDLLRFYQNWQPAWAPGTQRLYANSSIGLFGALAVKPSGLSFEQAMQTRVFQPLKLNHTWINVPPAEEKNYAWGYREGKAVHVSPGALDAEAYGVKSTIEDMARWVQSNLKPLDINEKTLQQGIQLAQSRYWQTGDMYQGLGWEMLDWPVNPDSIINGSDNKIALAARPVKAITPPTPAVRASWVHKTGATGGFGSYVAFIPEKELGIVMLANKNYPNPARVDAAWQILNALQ

As for `Cc1cc(NS(=O)(=O)c2ccc(NC(=O)COc3c(C)cc(Br)cc3C)cc2)no1` [CHEMBL1333273], in data set [1] (setting [6]), the IC50 came out at 146 µM. For the same compound, the IC50 in data set [1] (setting [7]) is over 400 µM. In data set [2], the “DLS detected (concentration at which particles were detected)” value (“DLS detected” below) is reported as 100 µM and the DLS particle radius came to 49 nm.
Consider `CCOC(=O)c1c(-c2ccc(C)o2)csc1NC(=O)CSc1ncn[nH]1` [CHEMBL1347854], for which the IC50 in data set [1] (setting [6]) was 29 µM. For the same compound, in data set [1] (setting [7]), the IC50 is over 100 µM. Besides, in data set [2], the “DLS detected” value is reported as 10 µM and the DLS particle radius came to 115 nm.
Turning to `COc1ccc2c(=O)cc(-c3ccc(C)cc3)oc2c1` [CHEMBL17052], the “Colloid formation by DLS” value in data set [2] (up to concentrations of at least 200 µM (Table 2)) is recorded as “does not form colloids”. Further, the IC50 in data set [3] is 11.3 µM.
In the case of `CC(=O)c1c(O)c(C)c(O)c(Cc2c(O)c3c(c(C(=O)/C=C/c4ccccc4)c2O)OC(C)(C)C=C3)c1O` [Rottlerin], the Known aggregator status result in data set [4] is “known aggregator at micromolar concentrations”.
Turning to `CN(CCC#N)C(=O)c1cc2c(s1)-c1ccccc1SC2` [CHEMBL1565380], the IC50 in data set [1] (setting [6]) was 184 µM. In data set [1] (setting [7]), the IC50 is over 400 µM. Besides, in data set [2], the “DLS detected” value was 100 µM and the DLS particle radius turned out to be 71 nm.
Consider `Nc1sc2c(c1C(=O)c1ccc(Cl)cc1)CCCC2` [CHEMBL57997], for which the IC50 in data set [1] (setting [6]) is 12.7 µM. Also, the IC50 in data set [1] (setting [7]) was over 100 µM. In data set [2], the “DLS detected” value is recorded as 21 µM and the DLS particle radius amounted to 270 nm.
Take `CNC(=O)c1cc(Oc2ccc(NC(=O)Nc3ccc(Cl)c(C(F)(F)F)c3)cc2)ccn1` [sorafenib]: the “CAC (critical aggregation concentration)” value in data set [4] (in biochemical buffer and in cell culture) was 3.5 µM. The Known aggregator status result in data set [4] was “strong aggregators”.
Turning to `COc1ccc(OC(C)C(=O)N(C)Cc2nc(-c3ccc(OC)cc3)no2)cc1` (stereo not shown) [CHEMBL1508601], the figures for the IC50 in data set [1] (setting [6]) and in data set [1] (setting [7]) were 235 µM and over 400 µM, respectively. Moreover, the “DLS detected” value in data set [2] came out at 100 µM. This compound also displayed a DLS particle radius in data set [2] of 62 nm.
Turning to `Cc1ccccc1OCC(=O)Nc1ccc(-c2nc3cc(Cl)ccc3o2)cc1` [CHEMBL261275], in data set [1] (addition of 0.01% Triton X-100), the “Effect of 0.01% Triton X-100 on β-lactamase inhibition” value is given as “fully abrogated”. Also, the IC50 in data set [1] (setting [6]) was 7 µM; in data set [1] (setting [7]), over 100 µM; in data set [5] it was 21 µM. In addition, in data set [2], the “DLS detected” value is listed as 4 µM. In data set [2], this compound showed a DLS particle radius of 2312 nm.
Regarding `Cc1ccc(-c2noc(CN(C(=O)C(c3ccccc3)c3ccccc3)C(C)C)n2)cc1` [CHEMBL1304694], in data set [1] (setting [6]), the IC50 stood at 8 µM. Also, in data set [1] (setting [7]), the IC50 was over 100 µM. For the same compound, in data set [2], the “DLS detected” value was found to be 20 µM and the DLS particle radius was 456 nm.
As for `C[C@]12CC[C@@H]3c4ccc(O)cc4C[C@@H](CCCCCCCCC[S+]([O-])CCCC(F)(F)C(F)(F)F)[C@H]3[C@@H]1CC[C@@H]2O` (stereo partly shown) [fulvestrant], the Known aggregator status entry in data set [4] is given as “strong aggregators”.
As to `C=CCOC(=O)c1[nH]c2c(c1C)C(=O)CC(c1ccco1)C2` (stereo not shown) [CHEMBL1359872], the IC50 in data set [1] (setting [6]) is 10 µM; in data set [1] (setting [7]), over 100 µM. For the same compound, the “DLS detected” value in data set [2] is recorded as 10 µM. The compound also returned a DLS particle radius in data set [2] of 405 nm.

Source of the values: PMC4646424 (Journal of medicinal chemistry, 2015).
